The EternaBench riboswitch data

Tested on: MS2 coat protein
Assay: apparent Kd, MS2 coat protein; higher = weaker binding; RNA-MaP array; FMN 200 µM where present
Summary of the method: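 Two titrations, one without ligand and one with constant ligand, were run with SNAP-549-labelled MS2 coat protein from 0.7 or 1.5 nM, doubling to 3 µM. The targets were designs transcribed by stalled E. coli RNA polymerase on Illumina sequencing-chip clusters, in 100 mM Tris-HCl pH 7.5, 80 mM KCl, 4 mM MgCl2, BSA, DTT, yeast tRNA and Tween-20. The apparent Kd is the median of filtered per-cluster binding-curve fits, with green signal normalised to red-channel RNA signal and control-cluster median Fmax.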

[1] = designed as: OFF switch for flavin mononucleotide, no ligand
[2] = ligand present: flavin mononucleotide, designed as: OFF switch for flavin mononucleotide
[3] = designed as: ON switch for flavin mononucleotide, no ligand
[4] = ligand present: flavin mononucleotide, designed as: ON switch for flavin mononucleotide

| Sequence | apparent Kd [1] [nM] | apparent Kd [2] [nM] | apparent Kd [3] [nM] | apparent Kd [4] [nM] |
| --- | --- | --- | --- | --- |
| CUGGUGUUAGGAUAUUCGAGGCUGCCUCGGAGACGAGGGUAGGAGAAGGGACAUGAGGAUCACCCAUGUGCUCC | 34.4 | 37.6 | – | – |
| ACUAACGAAGGAUAUACUAACGAAACUAAUGCAUAGAUAAAACAUGAGGAUCACCCAUGUAGAAGGUCGAGACU | 22.5 | 25.5 | – | – |
| GGCAAUAACGAGGAUAUCGUAUCGGAAACGAUACGAGAAGGUGUAACAUGAGGAUCACCCAUGUUCCUUAAGCC | 24.9 | 26.6 | – | – |
| UGUCGGAGCAGAGGAUAUUACAUGAGGAUCACCCAUGUAUGAACCAAUAGCUGGAAACAGCCAUGUAAGAAGGCUGCUCCGACA | 157 | 543 | – | – |
| CAAAAGCGAGGAUAUACAUGAGGAUCACCCAUGUGGCAGCCAUGUAGGAGUGACGUCGGUAGAAGGCGCACCCU | 99.8 | 141 | – | – |
| UGUCGGAGCAGAGGAUAUUACAUGAGGAUCACCCAUGUAUGAACCAAUAGCUGGAAACAGCAAUGUAAGAAGGCUCCUCCGACA | 6.18 | 20.5 | – | – |
| ACAAAGUGAGGAUAUGCUUUUAUUUAUUAUUAUUAUUAUUUGCAGAAGGCACAUGAGGAUCACCCAUGUAAGAA | 32.9 | 25.5 | – | – |
| UAUAUAUAGUAAGGAUAUGUAUUAAUUUUAUCAACAGAAGGUACUGACAUGAGGAUCACCCAUGUUUUAGUGUGGGCAUGUAGA | 84 | 109 | – | – |
| UGGUUCUAGGGAGGAUAUGGGAAGAUACAUGAGGAUCACCCAUGUUUAAGAAUGCCGAGAGGCAACUAGAAGGCCCUAGUACCU | – | – | 406 | 20.3 |
| GAACUGAAGCAUAGCUUUAGUCGUACAUGAGGAUCACCCAUGUAGGAUAUAGUAGGCAUAGCUUACUAGAAGGAUAGAGUGAUC | 254 | 106 | – | – |
| CGUGCUUAUGUAGGAUAUGGUUAUCUAUGUCUAGUUACUAGACAUAGAUAACCAGAAGGACAUGAGGAUCACCCAUGUUGCACG | 8.28 | 15.5 | – | – |
| GCAGUAAAUAAAUGCACAUGAGGAUCACCCAUGUGGGAGGCACAGGAUAUCGCACCAUAGUGGCGCGAGAAGGGUGAUAAUCUC | – | – | 416 | 57.8 |
| GUAGCUGCAGGAUAUCUAUCUUCUGACAUGAGGAUCACCCAUGUACUUACUUGGCUCAGUGGAGAAGGGCAGCGUU | 124 | 84.2 | – | – |
| GGUACCAUCACAGGAUAUGCUAUCCUUUGGGUAGCAGAAGGGUGAUAACAUGAGGAUCACCCAUGUGGUACCGGGCGUGAGCCC | – | – | 1030 | 197 |
| ACAUGAGGAUCACCCAUGUUGAAUUAGGAUAUUUGACUGCACAUGAGGUUCACCCAUGUUCUACCGGAGAAGGGAUUAAUAAUU | – | – | 129 | 132 |
| CCUAAGGAGACAGGAUAUAGUGUGGUGGCCGGGCUCCCACGGCGAGCGGCACUAGAAGGGUCACUACAUGAGGAUCACCCAUGU | – | – | 30.3 | 15.6 |
| AUUAUAUAGAUAGGAUAUAGAAUAUUAUUUUAACAUGAGGAUCACCCAUGUAACCUUAUGUGUAGCUAGAAGGAUCAUUUAUUA | 80.3 | 113 | – | – |
| ACAUGAGGAUCACCCAUGUAAAAUGAAGAAGGUAUAUACUUGAGGAUCACCCAUGUACAUGGGAGUAAGGAUAUUCUAAUAAUU | – | – | 13.2 | 11.3 |
| UGUUAAUAUCGAGGAUAUGUCUAGACACAUGAGGAUCACCCAUGUAUGUGUAUAGAAGGCGAUAUUAACAGCAUGUUACAUGCU | – | – | 39.9 | 17.5 |
| UCACGGGUUUGAGGAUAUAUUAUUAUUAUUUAAAUAGAAGGCAAAGAAAUUGUUAUUUCACUAUACAUGAGGAUCACCCAUGUU | 25.4 | 23.4 | – | – |
| AGGAAGUGCCAGAAGGCUCCUGGAAUCCUAGGGAGAGGAUAUGGCACAUGAGGAUCACCCAUGUGGUAGAUCUGUUUCGAAGUG | 93.4 | 31.1 | – | – |
| UGGUACUAGGGAGGAUAUGGGAAGAUACAUGAGGAUCACCCAUGUUUAAGAAUGCCGAGAGGCAUCUAGAAGGCCCUAGUACCU | – | – | 877 | 115 |
| UGGUACAUGAGGAUCACCCAUGUAAGAGCCCUCAUGCGAUGUAGAAGGAUUAUGCGAGUAGUGCAAUAGGAUAUACAUGAGUUU | 216 | 163 | – | – |
| GUCCGGAGGGAGAAGGGCUAGGAGGUCCAGCUUAUGUGUGUUGCAACAUGAGGAUCACCCAUGUAGCAGGAUAUCCCUUUUACA | 47 | 233 | – | – |
| UGAUCGAGAGAUCUUAGAUUCUGGUAGGAUAUACAUUUAAAACGCUUUACAUGAGGAUCACCCAUGUAGAAGGACUAGAGUCUA | 6.68 | 7.5 | – | – |
| AAAAAACAUGAGGAUCACCCAUGUGAGGAUAUGACGUAAAUAAAGAAAGAAGAAAUCGUCAGAAGGCACACCUA | 52.7 | 79.3 | – | – |
| UAGUAUAAGGGCAUUAAACAUGAGGAUCACCCAUGUACGUUAGAGGAUAUGCAUUUCAGUUGAGAGUAGAAGGUUAGAGAAGGG | 45.1 | 47.4 | – | – |
| UGGCUACAUGAGGAUCACCCAUGUCAGGAUAUGCCGUCGGAUUGCCUUCGUCGUUCGGGUAGAAGGGACUGCGG | 24.6 | 24.1 | – | – |

| Sequence | apparent Kd [1] [nM] | apparent Kd [2] [nM] | apparent Kd [3] [nM] | apparent Kd [4] [nM] |
| --- | --- | --- | --- | --- |
| UCGUGAAGGACAGGAUAUGGACAUGAGGAUCACCCAUGUACAUGGGAAUAUAUACUGAAUUUGUACUAGAAGGGUUACAUAAAC | 30.9 | 19.8 | – | – |
| UAGUAGAUCCGAGGAUAUACAAUCCGGAAACGGUACAUGAGGAUCACCCAUGUAGAAGGCGGAUCUACAGGUACUAAAGUACCG | 6.19 | 9.18 | – | – |
| ACUAGAAGCGUGAGAUAUCACAUGAGGAUCACCCAUGUGACACAGGAUAUAACAAUAUCAGAAGGUUAGAAGGGUGAGCACGCC | – | – | 164 | 45.6 |
| AAUGUGUCAGGAUAUUGUUAGUUUAGUUGUUUGUAUUAGUUCGAGAAGGGACAUGAGGAUCACCCAUGUUGUUU | 30.2 | 30.6 | – | – |
| GCACGUGGACAGAAGGCGACAUGAGGAUCACCCAUGUUGGCUCGGGUAUGACCAAUCCGCAUGAUCGAGGAUAUGUCUGCGGGC | 264 | 15.9 | – | – |
| CAAUUUAUAACAGGAUAUAUAAUACAAUAGUUAAUAGAAGGGUUUAAUACAUGAGGAUCACCCAUGUCAUGUGUCAUAAUUACC | 34.8 | 30.5 | – | – |
| GUAUUACAUGAGGAUCACCCAUGUGAGGAUAUCGAUGUAACUAGCAGCGUGCGGGACUCGAGAAGGCACUUGGA | 49.1 | 142 | – | – |
| AAAAAACAUGAGGAUCACCCAUGUGAGGAUAUCGAAAAGUUAAAGAAAAAGACGAAAAUGAGAAGGCGCAAAAA | 47.3 | 46.7 | – | – |
| GCCAUCGUAUGAGGAUAUGGCACCGAAACGGUGCCAGAAGGCAUGUCAAUAGACAUGAGGAUCACCCAUGUUUUAUCGAUGGCA | – | – | 89.7 | 23.5 |
| GUUGUGCGAGGAUAUACUUGGUGUGUCCUGUGCACGUAAUGACAUGAGGAUCACCCAUGUAGAAGGUGCCCAGG | 32.8 | 33.9 | – | – |
| CGAAGUCCGUAGAAGGGUGACAUGAGGAUCACCCAUGUGCGAGCCGAGGGAGUCAGCGGCUCGCCACAGGAUAUACGGAUCACG | – | – | 17.1 | 61.8 |
| UGAUCGAAAGAUCAUAGAUUCUGCUAGGAUAUGCAGAAGUUUCGAUUUACAUGAGGAUCACCCAUGUAGAAGGAGUAGAGUCUA | 6.12 | 6.54 | – | – |
| AGUAGAUCAGGAUAUACGUGAAAGGUCAAAGUGUCCAAUAUACAUGAGGAUCACCCAUGUAGAAGGGAUCUACA | 24.8 | 111 | – | – |
| AAUUGGAUGCAGAAGGCAUGGACGACUCGUCACAUUAACAUGAGGAUCACCCAUGUCAAAAGACAUGAGGAUAUGCAUCCUAAA | – | – | 233 | 13.6 |
| GGUCCAUCAUGAGGAUAUGGCACCUUAUUGGUGCCAGAAGGCAUGUCUCUUGACAUGAGGAUCACCCAUGUAAUAAAUUGGACC | – | – | 915 | 125 |
| UAUGUAUUCGUAGGAUAUCCGUUAAAACCAUGUGGAGAAGGACGAACAUGAGGAUCACCCAUGUAUCAUGGUGUAGACAAUUUU | 55.5 | 321 | – | – |
| GUCAUGUUAGGAUAUCUGACAUGUGACUUCGGUCACUGUCCAGAGAAGGAACAUGAGGAUCACCCAUGUUGGAC | 55.6 | 63.9 | – | – |
| AUACAUCUUCGAGGAUAUCGGUGAUAAAUUUUACGAGAAGGCGAUGAAAGAUAUAAUCUUAUAUACAUGAGGAUCACCCAUGUU | – | – | 26 | 24.1 |
| AAAAAGUGAGGAUAUACGCUGUGGAGUAGACACAACCAGUCGUAGAAGGCACAUGAGGAUCACCCAUGUUCAAA | 27.2 | 30.1 | – | – |
| UCAUUAUAAAUCCAUCAUAACUACAUGAGGAUCACCCAUGUGCAGGAUAUCGAUUUUUUAACUUUCGAGAAGGGCAAUUACAGA | 37.6 | 96.1 | – | – |
| GUUUUUCCUCAUGUACAUGAGGAACAUGAGGAUCACCCAUGUAGAAGGAAUUUUUUUAAGUUUAGUUAGGAUAUACAUAUAUUG | 106 | 71.5 | – | – |
| GCGUUGAACGAGAAGGCCAAUACAUGAGGAUCACCCAUGUAGUGAAGUAUUGGAGGAUAUCGAUCGUCGUCUCAUGAGCAACGC | 8.88 | 25.3 | – | – |
| UUAUUAUGUGUAGGAUAUGCAUAUUAUGAUUAUGCAGAAGGACAUGAGGAUCACCCAUGUAUAUUAUUAUUAUAUAUUAUAUAU | 13.3 | 21.1 | – | – |
| GUAUGGAGGGAGAAGGGCUAGGAGGUCCAGCUUAUGUGUGUUGCAACAUGAGGAUCACCCAUGUAGCAGGAUAUCCCUUGUACA | 44.4 | 242 | – | – |
| UCUCGGUGUUCAGGAUAUGCAUCAAGGUUGUACGCAGAAGGGAACAUGAGGAUCACCCAUGUGUCCGAGCUGGGACGAGGGACG | 37.9 | 188 | – | – |
| GGGCGGAAUACAUGAGGAUCACCCAUGUCAGAAAGGGUAAUCAGAAGGUACUAUUAGAGAAAGAGUAAGGAUAUGAAUCCGCCC | – | – | 906 | 158 |
| UUUGGGUCAGGAUAUUGUUAGUUUAGUUGUUUGUAUUAGUUCGAGAAGGGACAUGAGGAUCACCCAUGUGGUAA | 94.9 | 69.9 | – | – |
